Assay results: ChEMBL document CHEMBL4024747, “Design, Synthesis, and Biological Activities of Vibsanin B Derivatives: A New Class of HSP90 C-Terminal Inhibitors” (J Med Chem, 2017)
Calls of active or inactive are those of the source. No cut-off for these calls is given here.

Key:
[1] = system: A549; test: Antiproliferative activity against human A549 cells assessed as reduction in cell viability after 48 hrs by MTT assay; assay type: functional, cell-based; conditions: for IC50: A549, 48 h
[2] = system: SMMC-7721; test: Antiproliferative activity against human SMMC7721 cells assessed as reduction in cell viability after 48 hrs by MTT assay; assay type: functional, cell-based; conditions: for IC50: SMMC-7721, 48 h
[3] = system: SW480; test: Antiproliferative activity against human SW480 cells assessed as reduction in cell viability after 48 hrs by MTT assay; assay type: functional, cell-based; conditions: for IC50: SW480, 48 h
[4] = species on record: Oryctolagus cuniculus; test: Inhibition of HSP90 in rabbit reticulocyte lysate assessed as decrease in HSP90-dependant refolding of firefly luciferase at 10 uM after 30 mins by luciferase gene based assay
Method in brief: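 Firefly luciferase heat-denatured at 41 °C for 10 min, then added with rabbit reticulocyte lysate to compounds at 10 μM. Renaturation at room temperature for 3 h; luciferin substrate added and luminescence read. Refolding expressed relative to DMSO; novobiocin at 500 μM as reference. Three independent experiments.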

[5] = system: MCF7; test: Antiproliferative activity against human MCF7 cells assessed as reduction in cell viability after 48 hrs by MTT assay; assay type: functional, cell-based; conditions: MCF7, 48 h
[6] = target: Luciferin 4-monooxygenase (Photinus pyralis) (UniProt P08659); test: Inhibition of firefly luciferase activity using luciferin substrate at 10 uM after 30 mins by luminescence assay
Sequence of Luciferin 4-monooxygenase (Photinus pyralis) (P08659 whole entry): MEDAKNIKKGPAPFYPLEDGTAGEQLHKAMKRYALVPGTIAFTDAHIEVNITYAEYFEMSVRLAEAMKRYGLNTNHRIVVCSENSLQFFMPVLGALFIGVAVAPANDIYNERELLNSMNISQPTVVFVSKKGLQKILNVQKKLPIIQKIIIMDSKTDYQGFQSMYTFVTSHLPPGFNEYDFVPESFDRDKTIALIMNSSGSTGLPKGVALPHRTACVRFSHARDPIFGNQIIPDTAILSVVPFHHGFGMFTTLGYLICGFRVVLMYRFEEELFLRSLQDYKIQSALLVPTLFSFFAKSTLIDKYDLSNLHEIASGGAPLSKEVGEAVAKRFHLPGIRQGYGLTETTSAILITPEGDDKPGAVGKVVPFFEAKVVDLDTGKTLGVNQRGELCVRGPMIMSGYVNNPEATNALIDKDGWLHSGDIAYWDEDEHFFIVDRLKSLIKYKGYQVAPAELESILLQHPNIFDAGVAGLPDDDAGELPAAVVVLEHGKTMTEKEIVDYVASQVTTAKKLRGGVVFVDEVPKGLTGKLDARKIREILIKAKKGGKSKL

[7] = system: HL-60; test: Antiproliferative activity against human HL60 cells assessed as reduction in cell viability after 48 hrs by MTT assay; assay type: functional, cell-based; conditions: for IC50: HL-60, 48 h
[8] = Stability of compound in pH 7.4 PBS at 37 degreeC after 12 hrs by HPLC analysis; assay type: physicochemical; conditions: buffer, pH 7.4, 12 h
Method in brief: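 Solution stability determined by HPLC after incubation in PBS pH 7.4 at 37 °C for 12 h.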

[9] = system: BT-474; test: Antiproliferative activity against human BT474 cells assessed as reduction in cell viability after 48 hrs by MTT assay; assay type: functional, cell-based; conditions: BT-474, 48 h
[10] = system: AGS; test: Antiproliferative activity against human AGS cells assessed as reduction in cell viability after 48 hrs by MTT assay; assay type: functional, cell-based
[11] = species on record: Danio rerio; test: Toxicity in 3 days post fertilized zebrafish embryo assessed as changes in embryonic phenotypes at 4 to 16 uM after 12 hrs; conditions: in vivo
[12] = system: Huh-7; test: Antiproliferative activity against human HuH7 cells assessed as reduction in cell viability after 48 hrs by MTT assay; assay type: functional, cell-based; conditions: Huh-7, 48 h
[13] = system: HeLa; test: Antiproliferative activity against human HeLa cells assessed as reduction in cell viability after 48 hrs by MTT assay; assay type: functional, cell-based
[14] = system: BEAS-2B; test: Cytotoxicity against human BEAS2B cells assessed as reduction in cell viability after 48 hrs by MTT assay; assay type: cell-based
[15] = system: HepG2; test: Antiproliferative activity against human HepG2 cells assessed as reduction in cell viability after 48 hrs by MTT assay; assay type: functional, cell-based; conditions: HepG2, 48 h
[16] = system: SK-BR-3; test: Antiproliferative activity against human SKBR3 cells assessed as reduction in cell viability after 48 hrs by MTT assay; assay type: functional, cell-based; conditions: SK-BR-3, 48 h
[17] = system: MDA-MB-468; test: Antiproliferative activity against human MDA-MB-468 cells assessed as reduction in cell viability after 48 hrs by MTT assay; assay type: functional, cell-based; conditions: MDA-MB-468, 48 h

Row | SMILES | IC50 [1] | IC50 [2] | IC50 [3] | IC50 [5] | IC50 [7] | further results
1 | CC(C)=CCC[C@]1(C)/C=C/[C@@H](OC(=O)C=C(C)C)[C@](C)(O)/C=C/C(=O)/C(CN2CCCC2)=C\C1 | 0.18 µM | 0.14 µM | 0.31 µM | 0.22 µM | 0.16 µM | inhibition [4]: < 50%; inhibition [6]: inactive
2 | CC(=O)O[C@]1(C)/C=C/C(=O)/C(CO)=C\C[C@](C)(CCC=C(C)C)/C=C/[C@H]1OC(=O)C=C(C)C | 3.15 µM | 3.08 µM | 2.01 µM | 2.32 µM | 2.37 µM | Stability [8]: Stable; inhibition [4]: < 50%; inhibition [6]: inactive
3 | CC(C)=CCC[C@]1(C)/C=C/[C@@H](OC(=O)C=C(C)C)[C@](C)(O)/C=C/C(=O)/C(CCl)=C\C1 | 0.15 µM | 0.84 µM | 0.39 µM | 0.61 µM | 0.16 µM | inhibition [4]: Active; inhibition [6]: inactive
4 | CC(C)=CCC[C@]1(C)/C=C/[C@@H](OC(=O)C=C(C)C)[C@](C)(O)/C=C/C(=O)/C(CO[Si](c2ccccc2)(c2ccccc2)C(C)(C)C)=C\C1 | 13 µM | 38 µM | 20.7 µM | 15.8 µM | 14.4 µM | 
5 | CC(C)=CCC[C@]1(C)/C=C/[C@@H](OC(=O)C=C(C)C)[C@](C)(O)/C=C/C(=O)/C(CF)=C\C1 | 0.14 to 0.62 µM | 0.14 to 0.62 µM | 0.14 to 0.62 µM | 0.24 µM | 0.14 to 0.62 µM | IC50 [9]: 0.94 µM; IC50 [10]: 0.74 µM; Activity [11]: Toxic; IC50 [12]: 0.54 µM; IC50 [13]: 0.88 µM; inhibition [4]: Active; IC50 [14]: 0.77 µM; IC50 [15]: 0.86 µM; inhibition [6]: inactive; IC50 [16]: 0.33 µM; IC50 [17]: 0.31 µM
6 | CC(C)=CCC[C@]1(C)/C=C/[C@@H](OC(=O)C(C)C)[C@](C)(O)/C=C/C(=O)/C(CO)=C\C1 | 10.8 µM | 10.4 µM | 8.51 µM | 11.7 µM | 4 µM | 
7 | CCN(CC)C/C1=C/C[C@](C)(CCC=C(C)C)/C=C/[C@@H](OC(=O)C=C(C)C)[C@](C)(O)/C=C/C1=O | 0.13 µM | 0.57 µM | 0.27 µM | 0.13 µM | 0.14 µM | 
8 | C=C1/C=C/C(=O)/C(CO)=C\C[C@](C)(CCC=C(C)C)/C=C/[C@H]1OC(=O)C=C(C)C | 3.09 µM | 4.3 µM | 2.97 µM | 2.75 µM | 2.81 µM | Stability [8]: Stable; inhibition [4]: Active; inhibition [6]: inactive
9 | CSC(=S)OC/C1=C/C[C@](C)(CCC=C(C)C)/C=C/[C@@H](OC(=O)C=C(C)C)[C@](C)(O)/C=C/C1=O | 0.38 µM | 0.72 µM | 0.39 µM | 0.9 µM | 0.18 µM | 
10 | CC(C)=CCC[C@]1(C)/C=C/[C@@H](OC(=O)C=C(C)C)[C@](C)(O)/C=C/[C@@H](O)/C(CO)=C\C1 | 18.7 µM | 16.4 µM | 19.7 µM | 17.4 µM | 15.9 µM | 
11 | CC(C)=CCC[C@]1(C)/C=C/[C@@H](OC(=O)C=C(C)C)[C@](C)(O)/C=C/C(=O)/C(C(=O)N(C)C)=C\C1 | 2.7 µM | 3.67 µM | 3.3 µM | 3.67 µM | 3.34 µM | 
12 | CC(C)=CCC[C@]1(C)/C=C/[C@@H](OC(=O)C=C(C)C)[C@](C)(O)/C=C/C(=O)/C(C=O)=C\C1 |  |  |  | 12.6 µM |  | Activity [1]: Active; Activity [2]: Active; Activity [3]: Active; Activity [7]: Active
13 | CC(C)=CCC[C@]1(C)/C=C/[C@@H](OC(=O)C=C(C)C)[C@](C)(O)/C=C/C(=O)/C(C(=O)N(C(C)C)C(C)C)=C\C1 | 13.5 µM | 17.2 µM | 16 µM | 17.2 µM | 12.7 µM | 
14 | CO/N=C/C1=C/C[C@](C)(CCC=C(C)C)/C=C/[C@@H](OC(=O)C=C(C)C)[C@](C)(O)/C=C/C1=O | 3.47 µM | 3.47 µM | 2.63 µM | 2.51 µM | 4.76 µM | 
15 | CC(C)=CCC[C@]1(C)/C=C/[C@@H](OC(=O)C=C(C)C)[C@](C)(O)/C=C/C(=O)/C(COC(=O)c2ccc([N+](=O)[O-])cc2)=C\C1 | 1.31 µM | 2.56 µM | 0.57 µM | 0.67 µM | 0.83 µM | 
16 | CC(C)=CCC[C@]1(C)/C=C/[C@@H](OC(=O)C=C(C)C)[C@](C)(O)/C=C/C(=O)/C(C(=O)N2CCCC2)=C\C1 | 13 µM | 14.9 µM | 15.1 µM | 17.2 µM | 12.3 µM | 
17 | CC(C)=CCC[C@](C)(/C=C/[C@@H](OC(=O)C=C(C)C)[C@](C)(O)/C=C/C(=O)/C=C/N1CCOCC1)CC=O | 8.73 µM | 7.44 µM | 9.88 µM | 12.3 µM | 4.06 µM | 
18 | COC/C1=C/C[C@](C)(CCC=C(C)C)/C=C/[C@@H](OC(=O)C=C(C)C)[C@](C)(OC)/C=C/C1=O | 4.18 µM | 9.38 µM | 14.6 µM | 16.5 µM | 4.05 µM | 
19 | CCCC(=O)O[C@@H]1/C=C/[C@@](C)(CCC=C(C)C)C/C=C(/CO)C(=O)/C=C/[C@@]1(C)O | 4.1 µM | 7.81 µM | 2.51 µM | 6.04 µM | 4.18 µM | 
20 | CC(C)=CCC[C@]1(C)/C=C/[C@@H](OC(=O)C=C(C)C)[C@](C)(O)/C=C/[C@H](O)/C(CO)=C\C1 | > 40 µM | > 40 µM | > 40 µM | 33 µM | > 40 µM | 
21 | COC/C1=C/C[C@](C)(CCC=C(C)C)/C=C/[C@@H](OC(=O)C=C(C)C)[C@](C)(O)/C=C/C1=O | 3.95 µM | 11 µM | 3.85 µM | 4.13 µM | 3.07 µM | 
22 | CC(C)=CCC[C@](C)(/C=C/[C@@H](OC(=O)C=C(C)C)[C@](C)(O)/C=C/C(=O)/C=C/N(C)C)CC=O | 11.2 µM | 10.2 µM | 10.3 µM | 12.2 µM | 4.69 µM | 
23 | CC(=O)OC/C1=C/C[C@](C)(CCC=C(C)C)/C=C/[C@@H](OC(=O)C=C(C)C)[C@](C)(O)/C=C/C1=O | 2.95 to 4.63 µM | 2.95 to 4.63 µM | 2.95 to 4.63 µM | 4.51 µM | 2.95 to 4.63 µM | 
24 | CCN(CC)C(=O)/C1=C/C[C@](C)(CCC=C(C)C)/C=C/[C@@H](OC(=O)C=C(C)C)[C@](C)(O)/C=C/C1=O | 11.3 µM | 13.8 µM | 11.7 µM | 12.1 µM | 9.08 µM | 
25 | CC(C)=CCC[C@]1(C)/C=C/[C@@H](OC(=O)C=C(C)C)[C@](C)(O)/C=C/C(=O)/C(Cn2cc(CO)nn2)=C\C1 | 3.47 µM | 3.56 µM | 2.87 µM | 2.93 µM | 3.2 µM | 
26 | CC(C)=CCC[C@]1(C)/C=C/[C@@H](OC(=O)C=C(C)C)[C@](C)(O)/C=C/C(=O)/C(CN=[N+]=[N-])=C\C1 | 1.72 µM | 3.08 µM | 4.23 µM | 4.89 µM | 0.91 µM | 
27 | COCO[C@@H]1/C=C/[C@@](C)(CCC=C(C)C)C/C=C(/CO)C(=O)/C=C/[C@@]1(C)O | > 40 µM | > 40 µM | > 40 µM | > 40 µM | > 40 µM | 
28 | CC(C)=CCC[C@]1(C)/C=C/[C@@H](OC(=O)C=C(C)C)[C@](C)(O)/C=C/C(=O)/C(CN(C(C)C)C(C)C)=C\C1 | 0.65 µM | 0.34 µM | 0.75 µM | 0.78 µM | 0.74 µM | 
